Each block holds one compound with its values, some of them ahead of it. The source made the active and inactive calls. The rule behind the calls is not given here. Non-standard residues stand in square brackets, D forms with d. Residues, ends and D or L forms follow the SMILES beside them. 2Nal = N[C@@H](Cc1ccc2ccccc2c1)C(=O)O
How the values were obtained:
Mesangial cell [1] = assay: Induction of F-actin polymerization in human mesangial cells assessed as increase in F-actin levels measured after 24 hrs by Alexa 568-phalloidin based confocal microscopy
Procedure, shortened: (§1)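 Human mesangial cells incubated 24 h with compound at 50 μM, or with buffer as control. Cells stained with Alexa 568 phalloidin and F-actin examined by confocal microscopy. F-actin amount measured in three independent assays; mean ± SEM expressed as percent of control values; p < 0.05 vs control.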

[2] = biological target: T1, Scaffold protein ILK (Homo sapiens) (UniProt Q13418); assay: Induction of ILK (unknown origin)
T1 sequence (whole entry): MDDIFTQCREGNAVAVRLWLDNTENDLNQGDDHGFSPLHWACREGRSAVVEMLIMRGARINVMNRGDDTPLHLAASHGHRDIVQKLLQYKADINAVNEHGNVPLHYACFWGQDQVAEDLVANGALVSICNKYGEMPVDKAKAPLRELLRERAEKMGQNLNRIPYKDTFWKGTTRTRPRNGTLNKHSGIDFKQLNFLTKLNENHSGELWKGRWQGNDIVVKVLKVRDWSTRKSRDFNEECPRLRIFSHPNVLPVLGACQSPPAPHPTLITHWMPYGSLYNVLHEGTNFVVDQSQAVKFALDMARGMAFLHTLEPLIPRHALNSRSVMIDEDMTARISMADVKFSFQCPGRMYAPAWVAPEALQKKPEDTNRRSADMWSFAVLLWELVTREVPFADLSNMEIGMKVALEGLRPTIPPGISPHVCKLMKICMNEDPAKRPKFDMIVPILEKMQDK

[3] = biological target: T1, Scaffold protein ILK (Homo sapiens); assay: Modulation of ILK in human mesangial cells assessed as reduction in GSK-3beta phosphorylation at ser9 residue at 50 uM measured upto 90 mins by Western blot analysis; format: cell-based; conditions: Mesangial cell, time min <=90
Mesangial cell [4] = assay: Induction of F-actin polymerization in human mesangial cells assessed as F-actin levels at 50 uM measured after 24 hrs by Alexa 568-phalloidin based confocal microscopy; conditions: filed as activator; procedure, shortened: as §1
[5] = Cytotoxicity against human mesangial cells assessed as reduction in cell viability at 1 to 100 uM incubated for 24 hrs by MTT assay; format: cell-based; conditions: dose 1-100 µM
[6] = biological target: T1, Scaffold protein ILK (Homo sapiens); assay: Modulation of ILK in human mesangial cells assessed as reduction in AKT phosphorylation at Ser473 residue at 50 uM measured upto 90 mins by Western blot analysis; format: cell-based; conditions: Mesangial cell, time min <=90
Mesangial cell [7] = assay: Induction of F-actin polymerization in human mesangial cells ILK siRNA assessed as increase in phalloidin content at 50 uM measured after 24 hrs by Alexa 568-phalloidin based confocal microscopy relative to control; conditions: filed as activator
Procedure, shortened: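 Human mesangial cells transfected with ILK siRNA, or scrambled siRNA as transfection control; cells then held in buffer (control) or compound at 50 μM for 24 h. Stained with Alexa 568 phalloidin and imaged by confocal microscopy. F-actin quantified in three independent assays; mean ± SEM as percentage vs control, p < 0.05 vs control.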

[8] = biological target: T1, Scaffold protein ILK (Homo sapiens); assay: Inhibition of ILK (unknown origin)

SMILES: COC(=O)[C@@H](NC(=O)[C@H](C)NC(=O)[C@H](Cc1ccc(O)cc1)NC(C)=O)C(C)C (Ac-Tyr-Ala-Val-OMe)
- Activity [2]: inactive

SMILES: COC(=O)[C@@H](NC(=O)[C@H](Cc1ccccc1)NC(=O)[C@H](C)NC(C)=O)C(C)C (Ac-Ala-Phe-Val-OMe)
- Activity [2]: inactive
- Activity [5]: Non-Toxic
- Activity (Mesangial cell [7]): 59%

SMILES: COC(=O)[C@H](CO)NC(=O)[C@H](Cc1ccc2ccccc2c1)NC(=O)[C@H](Cc1ccc(O)cc1)NC(C)=O (Ac-Tyr-[2Nal]-Ser-OMe)
- inhibition [8]: Active
- Activity [2]: inactive

Further lines, with some results ahead:

- Activity [2]: inactive
SMILES: CC(=O)N[C@@H](Cc1ccc(O)cc1)C(=O)N[C@@H](Cc1ccccc1)C(=O)N[C@H](C(=O)O)C(C)C (Ac-Tyr-Phe-Val-OH)
- Activity (Mesangial cell [1]): inactive

- Activity [3]: inactive
- Activity [2]: inactive
- Activity [6]: inactive
SMILES: COC(=O)[C@@H](NC(=O)[C@H](Cc1ccccc1)NC(=O)[C@H](Cc1ccc(O)cc1)NC(C)=O)C(C)C (Ac-Tyr-Phe-Val-OMe)
- Activity (Mesangial cell [4]): Active
- Activity [5]: Non-Toxic
- Activity (Mesangial cell [7]): 100%

- Activity [2]: inactive
SMILES: COC(=O)[C@H](CO)NC(=O)[C@H](Cc1ccccc1)NC(=O)[C@H](Cc1ccc(O)cc1)NC(C)=O (Ac-Tyr-Phe-Ser-OMe)

- inhibition [8]: Active
- Activity [2]: inactive
SMILES: COC(=O)[C@@H](NC(=O)[C@H](Cc1ccc2ccccc2c1)NC(=O)[C@H](Cc1ccc(O)cc1)NC(C)=O)C(C)C (Ac-Tyr-[2Nal]-Val-OMe)

- Activity [2]: inactive
SMILES: COC(=O)[C@H](C)NC(=O)[C@H](Cc1ccccc1)NC(=O)[C@H](Cc1ccc(O)cc1)NC(C)=O (Ac-Tyr-Phe-Ala-OMe)

Source: ChEMBL document CHEMBL4825777, “Tripeptides as Integrin-Linked Kinase Modulating Agents Based on a Protein-Protein Interaction with α-Parvin” (ACS Med Chem Lett, 2021)
